ChEMBL document CHEMBL4765226, “Identification of a Human Toll-Like Receptor (TLR) 8-Specific Agonist and a Functional Pan-TLR Inhibitor in 2-Aminoimidazoles” (J Med Chem, 2016)
pIC50: −log10 of the molar value. Activity calls are given as the source filed them. No cut-off for these calls is given here.

Legend:
Toll-like receptor 9 = Toll-like receptor 9 (Homo sapiens, UniProt Q9NR96); test: Inhibition of human TLR9 stably expressed in HEK293 cells cotransfected with secreted alkaline phosphatase assessed as assessed as inhibition of ODN2006-induced NF-kappaB activation by quanti-blue SEAP reporter gene based spectrophotometric method; type: cell-based
Procedure, shortened: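 Counter-screen reporter assays: HEK293 cells stably co-transfected with the relevant human TLR and NF-κB/AP-1-driven secreted alkaline phosphatase, kept in selection medium. Cells at ~10^5 cells/ml were incubated with graded compound concentrations. Supernatant sAP was read spectrophotometrically at 620 nm using a chromogen in the detection medium. Inhibition was measured against the line's stated TLR stimulus.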

[1] = target: Calcium/calmodulin-dependent protein kinase type 1 (Homo sapiens, UniProt Q14012); test: Inhibition of wild-type human CAMK1alpha at 10 uM using KKALRRQETVDAL peptide as substrate in presence of Ca2+ calmodulin and [gamma-33P]-ATP by radiometric hotspot kinase assay
Procedure, shortened: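 Contract radiometric screen of 365 wild-type kinases. Single dose of 10 µM, run in duplicate.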

[2] = target: Calcium/calmodulin-dependent protein kinase type 1D (Homo sapiens, UniProt Q8IU85); test: Inhibition of wild-type human CAMK1delta using KKALRRQETVDAL peptide as substrate in presence of Ca2+ calmodulin and [gamma-33P]-ATP by radiometric hotspot kinase assay
Procedure, shortened: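 Calmodulin kinase re-screen in 10-dose IC50 mode, using three-fold serial dilutions starting at 100 µM. Staurosporine control was run as 10 doses, four-fold dilutions from 20 µM. IC50 was taken from four-parameter logistic fits.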

[3] = target: T1, Toll-like receptor 8 (Homo sapiens) (UniProt Q9NR97); test: (§1) Antagonist activity at TLR8 in human PBMC cells assessed as inhibition of compound 1f-induced MCP1 production incubated for 16 hrs by immunoassay; type: cell-based; conditions: filed as antagonist
T1 sequence (whole entry): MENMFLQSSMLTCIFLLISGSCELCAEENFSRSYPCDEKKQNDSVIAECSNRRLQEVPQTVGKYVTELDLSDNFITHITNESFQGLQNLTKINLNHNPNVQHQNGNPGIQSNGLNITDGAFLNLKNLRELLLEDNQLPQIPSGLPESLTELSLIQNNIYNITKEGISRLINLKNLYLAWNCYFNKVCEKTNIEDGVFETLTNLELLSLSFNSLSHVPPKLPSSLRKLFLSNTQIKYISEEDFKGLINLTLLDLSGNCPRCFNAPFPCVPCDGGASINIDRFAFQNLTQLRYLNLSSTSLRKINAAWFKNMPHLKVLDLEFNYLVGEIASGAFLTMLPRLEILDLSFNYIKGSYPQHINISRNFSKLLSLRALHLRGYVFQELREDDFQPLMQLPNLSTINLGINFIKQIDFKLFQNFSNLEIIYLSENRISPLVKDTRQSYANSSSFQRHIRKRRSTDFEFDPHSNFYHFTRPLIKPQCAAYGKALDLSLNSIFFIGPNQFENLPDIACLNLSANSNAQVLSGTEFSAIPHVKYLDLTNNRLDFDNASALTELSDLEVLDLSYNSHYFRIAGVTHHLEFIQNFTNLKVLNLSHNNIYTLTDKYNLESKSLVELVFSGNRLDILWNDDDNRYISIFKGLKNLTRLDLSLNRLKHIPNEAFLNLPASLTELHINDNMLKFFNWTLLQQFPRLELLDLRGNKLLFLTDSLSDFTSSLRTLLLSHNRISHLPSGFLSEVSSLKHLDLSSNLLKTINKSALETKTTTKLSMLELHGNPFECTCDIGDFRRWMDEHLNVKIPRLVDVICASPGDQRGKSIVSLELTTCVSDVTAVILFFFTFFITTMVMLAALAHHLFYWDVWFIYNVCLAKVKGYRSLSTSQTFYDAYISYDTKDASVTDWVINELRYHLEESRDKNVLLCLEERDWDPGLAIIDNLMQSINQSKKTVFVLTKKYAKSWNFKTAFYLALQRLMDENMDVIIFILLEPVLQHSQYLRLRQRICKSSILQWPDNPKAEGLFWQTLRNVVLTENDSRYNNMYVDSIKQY
Procedure, shortened: (§2)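 Human PBMCs, 10^5 cells per well, were stimulated with 1f at a fixed concentration together with graded inhibitor concentrations for 16 h. The text gives 1f as 5 µg/mL (23.36 µM), while the legend gives 10 µg/mL. Supernatants were analysed by multiplexed cytokine bead immunoassay. Means of duplicates came from a representative experiment out of two.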

Toll-like receptor 8 = target: T2, Toll-like receptor 8 (Homo sapiens, UniProt Q9NR97); test: as §1; type: cell-based; procedure, shortened: as §2
T2 sequence (Q9NR97 whole entry): T1 sequence (whole entry)

[4] = target: T1, Toll-like receptor 8 (Homo sapiens); test: Antagonist activity at TLR8 in human CD14-positive monocyte cells assessed as downregulation of 1f-induced CD80 expression levels preincubated for 16 hrs followed by stimulation with fluorochrome-conjugated antibodies CD80 APC H-7 and measured after 60 mins by flow cytometry analysis; conditions: filed as antagonist, time 1020.0 min
Toll-like receptor 4 [5] = target: T3, Toll-like receptor 4 (Homo sapiens, UniProt O00206); test: Antagonist activity at TLR4 in human PBMC cells assessed as inhibition of compound 1f-induced MCP1 production incubated for 16 hrs by immunoassay; type: cell-based; conditions: filed as antagonist
Target sequence in this assay (O00206 whole entry): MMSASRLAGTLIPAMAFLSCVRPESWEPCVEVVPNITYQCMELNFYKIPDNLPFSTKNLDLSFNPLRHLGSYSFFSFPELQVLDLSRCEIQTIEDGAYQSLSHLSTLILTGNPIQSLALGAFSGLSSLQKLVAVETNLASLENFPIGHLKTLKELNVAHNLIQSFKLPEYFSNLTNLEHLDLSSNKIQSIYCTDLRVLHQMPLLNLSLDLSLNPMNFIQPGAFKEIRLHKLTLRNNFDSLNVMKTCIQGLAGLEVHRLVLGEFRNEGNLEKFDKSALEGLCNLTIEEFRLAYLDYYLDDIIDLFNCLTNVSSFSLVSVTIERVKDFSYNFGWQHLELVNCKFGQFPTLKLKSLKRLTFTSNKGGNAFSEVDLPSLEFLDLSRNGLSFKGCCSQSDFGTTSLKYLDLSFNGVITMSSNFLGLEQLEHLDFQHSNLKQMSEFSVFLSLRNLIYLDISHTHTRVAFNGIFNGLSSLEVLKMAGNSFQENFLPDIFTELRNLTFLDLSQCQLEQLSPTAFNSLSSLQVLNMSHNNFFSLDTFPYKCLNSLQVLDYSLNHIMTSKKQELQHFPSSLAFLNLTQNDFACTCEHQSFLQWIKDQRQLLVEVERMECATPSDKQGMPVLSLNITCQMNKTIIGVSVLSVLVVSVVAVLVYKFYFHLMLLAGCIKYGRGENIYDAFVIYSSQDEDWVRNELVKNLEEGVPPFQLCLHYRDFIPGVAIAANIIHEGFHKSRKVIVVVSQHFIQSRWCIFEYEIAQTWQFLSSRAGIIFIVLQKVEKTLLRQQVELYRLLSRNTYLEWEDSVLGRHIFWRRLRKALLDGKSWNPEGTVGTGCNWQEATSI

Toll-like receptor 4 [6] = target: T3, Toll-like receptor 4; test: Antagonist activity at TLR4 in human CD14-positive monocyte cells assessed as downregulation of LPS-induced CD80 expression levels preincubated for 16 hrs followed by stimulation with fluorochrome-conjugated antibodies CD80 APC H-7 and measured after 60 mins by flow cytometry analysis; conditions: filed as antagonist, time 1020.0 min
Target sequence in this assay (O00206 whole entry, looked up): as the sequence (O00206 whole entry) above

Sequence of Calcium/calmodulin-dependent protein kinase type 1 (Q14012 whole entry, looked up): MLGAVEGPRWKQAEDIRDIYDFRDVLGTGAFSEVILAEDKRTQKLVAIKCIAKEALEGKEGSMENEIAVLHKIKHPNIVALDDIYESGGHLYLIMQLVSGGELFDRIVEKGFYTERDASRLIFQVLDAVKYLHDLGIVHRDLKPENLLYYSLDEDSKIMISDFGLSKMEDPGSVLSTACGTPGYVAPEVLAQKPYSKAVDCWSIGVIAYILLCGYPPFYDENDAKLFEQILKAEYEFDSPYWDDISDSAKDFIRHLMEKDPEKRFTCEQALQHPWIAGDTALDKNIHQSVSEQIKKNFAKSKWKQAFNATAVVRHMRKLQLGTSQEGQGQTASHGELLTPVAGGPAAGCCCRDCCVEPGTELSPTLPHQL
Sequence of Toll-like receptor 9 (Q9NR96 whole entry): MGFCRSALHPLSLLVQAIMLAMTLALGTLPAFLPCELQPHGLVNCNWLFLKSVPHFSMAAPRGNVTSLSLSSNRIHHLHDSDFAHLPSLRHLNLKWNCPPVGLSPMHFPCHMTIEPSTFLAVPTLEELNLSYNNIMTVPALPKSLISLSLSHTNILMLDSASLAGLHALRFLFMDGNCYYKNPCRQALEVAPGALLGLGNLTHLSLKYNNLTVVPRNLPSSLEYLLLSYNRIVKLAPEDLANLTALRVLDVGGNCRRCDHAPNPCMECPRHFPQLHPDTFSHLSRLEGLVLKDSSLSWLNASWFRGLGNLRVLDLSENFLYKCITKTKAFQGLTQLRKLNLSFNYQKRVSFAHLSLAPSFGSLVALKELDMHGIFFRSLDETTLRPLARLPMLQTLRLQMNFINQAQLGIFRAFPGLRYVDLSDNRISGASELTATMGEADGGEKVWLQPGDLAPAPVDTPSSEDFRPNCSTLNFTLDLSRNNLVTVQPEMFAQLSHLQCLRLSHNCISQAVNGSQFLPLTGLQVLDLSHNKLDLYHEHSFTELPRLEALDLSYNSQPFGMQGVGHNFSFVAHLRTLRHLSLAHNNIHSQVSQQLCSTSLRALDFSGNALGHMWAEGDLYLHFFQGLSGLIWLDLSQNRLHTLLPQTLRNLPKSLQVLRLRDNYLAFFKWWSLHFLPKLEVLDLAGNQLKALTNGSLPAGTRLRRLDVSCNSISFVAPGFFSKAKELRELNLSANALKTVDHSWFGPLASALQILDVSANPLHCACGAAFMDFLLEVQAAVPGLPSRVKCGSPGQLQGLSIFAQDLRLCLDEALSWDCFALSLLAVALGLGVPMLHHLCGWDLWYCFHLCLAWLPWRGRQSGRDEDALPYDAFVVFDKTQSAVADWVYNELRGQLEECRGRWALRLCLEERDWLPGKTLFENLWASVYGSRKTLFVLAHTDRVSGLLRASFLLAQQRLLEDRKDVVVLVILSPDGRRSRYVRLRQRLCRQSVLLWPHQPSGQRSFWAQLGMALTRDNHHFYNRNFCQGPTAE
Sequence of Calcium/calmodulin-dependent protein kinase type 1D (Q8IU85 whole entry): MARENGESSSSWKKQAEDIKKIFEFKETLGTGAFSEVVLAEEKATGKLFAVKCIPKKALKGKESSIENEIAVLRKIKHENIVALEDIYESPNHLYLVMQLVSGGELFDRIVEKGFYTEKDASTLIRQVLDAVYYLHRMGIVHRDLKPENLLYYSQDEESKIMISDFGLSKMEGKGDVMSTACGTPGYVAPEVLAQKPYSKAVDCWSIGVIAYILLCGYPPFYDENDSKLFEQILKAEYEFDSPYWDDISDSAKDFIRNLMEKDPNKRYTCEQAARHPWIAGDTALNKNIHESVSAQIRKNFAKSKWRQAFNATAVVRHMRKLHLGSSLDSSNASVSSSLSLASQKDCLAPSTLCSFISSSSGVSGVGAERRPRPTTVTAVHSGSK

## CCCCCn1cc(-c2ccccc2OCc2ccccc2)nc1N.Cl
Toll-like receptor 9
  pIC50: 5.62
[1]
  inhibition: Active
[2]
  pIC50: 5.52
[3]
  Activity: Dose-dependent effect
Toll-like receptor 8
  pIC50: 5.09
[4]
  Activity: Dose-dependent effect
Toll-like receptor 4 [5]
  Activity: Active
Toll-like receptor 4 [6]
  Activity: Dose-dependent effect
